The nature of data set [1]: Metabolic stability in dog liver microsomes assessed as parent compound remaining at 1 uM after 30 mins in presence of NADPH by LC/MS/MS analysis. It is filed as ADME, Canis lupus familiaris, Microsome. Particulars: read-out: Stability. The procedure, abridged:
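Compound at 1 μM final with 0.5 mg/mL microsomal protein in 100 mM phosphate buffer pH 7.4 at 37 °C, started by adding an NADPH-regenerating system. Reactions were quenched with cold acetonitrile at 0 and 30 min and spun down. Supernatant was analysed by LC-MS/MS. The 0-min sample, quenched before NADPH addition, was set as 100%, and percent parent remaining came from peak areas.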

Data set [2] is described as follows: Volume of distribution at steady state in mouse at 2 mg/kg, iv. Particulars: in vivo, read-out: Vdss. Type of data set: ADME, organism-based.
The target of data set [3] is Tyrosine-protein kinase ABL1 (Homo sapiens) (UniProt P00519). Kind of data set: Binding affinity to wild-type human phosphorylated ABL1 (S229 to K512 residues) expressed in mammalian expression system assessed as residual binding level at 1 uM by Kinomescan method relative to control.
For data set [4], the target named is Activin receptor type-2A (Homo sapiens) (UniProt P27037). The experiment in a line: Binding affinity to wild-type human ACVR2A (V171 to T499 residues) expressed in bacterial expression system assessed as residual binding level at 1 uM by Kinomescan method relative to control.
For data set [5], the system named is ALK tyrosine kinase receptor (Homo sapiens), Q9UM73 [L1196M]. The experiment in a line: Binding affinity to wild-type human partial length ALK L1196M mutant (I1088 to E1409 residues) expressed in mammalian expression system assessed as residual binding level at 1 uM by Kinomescan method relative to control.
Data set [6] deals with Bone morphogenetic protein receptor type-1B (Homo sapiens) (UniProt O00238). The experiment in a line: Binding affinity to wild-type human partial length BMPR1B (D178 to L502 residues) expressed in mammalian expression system assessed as residual binding level at 1 uM by Kinomescan method relative to control.
For data set [7], the target named is Cytoplasmic tyrosine-protein kinase BMX (Homo sapiens) (UniProt P51813). The experiment in a line: Binding affinity to wild-type human full length BMX (M1 to H675 residues) expressed in bacterial expression system assessed as residual binding level at 1 uM by Kinomescan method relative to control.
In data set [8] the target is Cyclin-dependent kinase-like 2 (Homo sapiens) (UniProt Q92772). Kind of data set: Binding affinity to wild-type human partial length CDKL2 (M1 to D327 residues) expressed in bacterial expression system assessed as residual binding level at 1 uM by Kinomescan method relative to control.
Chain of Cyclin-dependent kinase-like 2 (Homo sapiens) (Q92772 whole entry, the tested form may be a part): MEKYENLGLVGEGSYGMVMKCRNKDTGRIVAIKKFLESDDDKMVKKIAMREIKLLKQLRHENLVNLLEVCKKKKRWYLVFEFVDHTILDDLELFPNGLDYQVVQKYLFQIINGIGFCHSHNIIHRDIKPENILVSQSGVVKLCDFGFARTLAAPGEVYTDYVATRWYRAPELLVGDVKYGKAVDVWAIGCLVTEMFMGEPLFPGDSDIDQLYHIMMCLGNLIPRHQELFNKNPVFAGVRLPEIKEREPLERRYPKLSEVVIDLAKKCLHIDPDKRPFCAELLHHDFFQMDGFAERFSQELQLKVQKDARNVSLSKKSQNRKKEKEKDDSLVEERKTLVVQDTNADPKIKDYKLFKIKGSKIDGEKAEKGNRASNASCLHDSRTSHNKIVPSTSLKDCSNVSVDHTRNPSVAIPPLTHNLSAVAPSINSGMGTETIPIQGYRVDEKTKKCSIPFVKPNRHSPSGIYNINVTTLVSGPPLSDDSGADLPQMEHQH
In data set [9] the target is Serine/threonine-protein kinase DCLK3 (Homo sapiens) (UniProt Q9C098). The experiment in a line: Binding affinity to wild-type human partial length DCAMKL3 (E140 to V628 residues) expressed in bacterial expression system assessed as residual binding level at 1 uM by Kinomescan method relative to control.
The target of data set [10] is Ephrin type-A receptor 3 (Homo sapiens) (UniProt P29320). The experiment in a line: Binding affinity to wild-type human partial length EPHA3 (D604 to K889 residues) expressed in bacterial expression system assessed as residual binding level at 1 uM by Kinomescan method relative to control.
Chain of Ephrin type-A receptor 3 (Homo sapiens) (P29320 whole entry, the tested form may be a part): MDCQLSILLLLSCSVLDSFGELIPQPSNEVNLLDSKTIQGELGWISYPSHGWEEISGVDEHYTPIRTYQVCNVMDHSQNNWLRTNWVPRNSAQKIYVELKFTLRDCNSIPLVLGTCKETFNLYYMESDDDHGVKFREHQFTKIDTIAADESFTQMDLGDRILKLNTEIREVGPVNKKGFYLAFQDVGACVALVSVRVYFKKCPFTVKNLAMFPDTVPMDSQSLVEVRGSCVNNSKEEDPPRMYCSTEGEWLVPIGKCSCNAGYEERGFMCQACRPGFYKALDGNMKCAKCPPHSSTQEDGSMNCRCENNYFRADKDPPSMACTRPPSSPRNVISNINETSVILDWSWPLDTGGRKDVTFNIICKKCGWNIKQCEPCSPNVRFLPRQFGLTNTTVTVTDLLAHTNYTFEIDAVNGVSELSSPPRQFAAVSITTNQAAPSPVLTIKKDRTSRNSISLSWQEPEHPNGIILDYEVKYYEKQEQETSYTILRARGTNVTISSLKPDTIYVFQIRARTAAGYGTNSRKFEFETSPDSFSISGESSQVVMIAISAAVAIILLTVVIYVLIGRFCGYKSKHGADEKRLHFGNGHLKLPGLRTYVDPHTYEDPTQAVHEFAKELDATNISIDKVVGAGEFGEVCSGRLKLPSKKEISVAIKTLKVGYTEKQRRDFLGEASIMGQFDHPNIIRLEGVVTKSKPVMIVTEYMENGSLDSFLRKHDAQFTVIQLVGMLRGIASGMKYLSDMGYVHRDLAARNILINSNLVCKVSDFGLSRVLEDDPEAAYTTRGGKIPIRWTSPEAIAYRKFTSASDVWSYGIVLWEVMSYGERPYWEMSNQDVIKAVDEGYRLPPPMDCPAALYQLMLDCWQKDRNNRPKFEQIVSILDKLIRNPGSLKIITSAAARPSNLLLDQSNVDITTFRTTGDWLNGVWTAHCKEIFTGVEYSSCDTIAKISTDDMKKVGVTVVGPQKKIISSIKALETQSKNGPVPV
Data set [11] concerns the target Receptor tyrosine-protein kinase erbB-3 (Homo sapiens) (UniProt P21860). The experiment in a line: Binding affinity to wild-type human partial length ERBB3 (G684 to A987 residues) expressed in mammalian expression system assessed as residual binding level at 1 uM by Kinomescan method relative to control.
Data set [12] has as its target Mitogen-activated protein kinase 7 (Homo sapiens) (UniProt Q13164). Kind of data set: Binding affinity to wild-type human partial length ERK5 (M1 to A409 residues) expressed in bacterial expression system assessed as residual binding level at 1 uM by Kinomescan method relative to control.
Data set [13] addresses Serine/threonine-protein kinase/endoribonuclease IRE1 (Homo sapiens) (UniProt O75460). The experiment in a line: Binding affinity to wild-type human partial length ERN1 (S551 to E852 residues) expressed in mammalian expression system assessed as residual binding level at 1 uM by Kinomescan method relative to control.
In data set [14] the target is Tyrosine-protein kinase Fyn (Homo sapiens) (UniProt P06241). The experiment in a line: Binding affinity to wild-type human partial length FYN (T243 to L534 residues) expressed in bacterial expression system assessed as residual binding level at 1 uM by Kinomescan method relative to control.
Chain of Tyrosine-protein kinase Fyn (Homo sapiens) (P06241 2-537 limits assumed): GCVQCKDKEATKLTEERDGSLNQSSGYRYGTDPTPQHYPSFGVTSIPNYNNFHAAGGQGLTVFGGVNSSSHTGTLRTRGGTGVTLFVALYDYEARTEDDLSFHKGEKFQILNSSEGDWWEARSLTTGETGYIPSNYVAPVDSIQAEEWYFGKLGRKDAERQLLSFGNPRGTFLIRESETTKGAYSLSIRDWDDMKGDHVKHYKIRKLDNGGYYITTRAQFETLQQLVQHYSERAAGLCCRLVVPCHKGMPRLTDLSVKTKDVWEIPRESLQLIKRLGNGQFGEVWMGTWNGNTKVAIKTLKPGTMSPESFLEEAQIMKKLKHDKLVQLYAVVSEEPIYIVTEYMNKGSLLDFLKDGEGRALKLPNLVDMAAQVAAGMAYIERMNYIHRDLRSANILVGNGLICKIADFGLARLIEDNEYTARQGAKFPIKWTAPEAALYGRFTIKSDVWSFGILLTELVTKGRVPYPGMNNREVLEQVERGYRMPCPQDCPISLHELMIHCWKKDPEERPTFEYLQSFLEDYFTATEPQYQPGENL
The target in data set [15] is Inhibitor of nuclear factor kappa-B kinase subunit beta (Homo sapiens) (UniProt O14920). Kind of data set: Binding affinity to wild-type human full length IKK-beta (M1 to S756 residues) expressed in mammalian expression system assessed as residual binding level at 1 uM by Kinomescan method relative to control. A digest of the protocol: (§1)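 Single-point kinome-wide KINOMEscan binding panel, test compound at 1 μM, run by the provider's standard protocol.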
Chain of Inhibitor of nuclear factor kappa-B kinase subunit beta (Homo sapiens) (O14920 whole entry, the tested form may be a part): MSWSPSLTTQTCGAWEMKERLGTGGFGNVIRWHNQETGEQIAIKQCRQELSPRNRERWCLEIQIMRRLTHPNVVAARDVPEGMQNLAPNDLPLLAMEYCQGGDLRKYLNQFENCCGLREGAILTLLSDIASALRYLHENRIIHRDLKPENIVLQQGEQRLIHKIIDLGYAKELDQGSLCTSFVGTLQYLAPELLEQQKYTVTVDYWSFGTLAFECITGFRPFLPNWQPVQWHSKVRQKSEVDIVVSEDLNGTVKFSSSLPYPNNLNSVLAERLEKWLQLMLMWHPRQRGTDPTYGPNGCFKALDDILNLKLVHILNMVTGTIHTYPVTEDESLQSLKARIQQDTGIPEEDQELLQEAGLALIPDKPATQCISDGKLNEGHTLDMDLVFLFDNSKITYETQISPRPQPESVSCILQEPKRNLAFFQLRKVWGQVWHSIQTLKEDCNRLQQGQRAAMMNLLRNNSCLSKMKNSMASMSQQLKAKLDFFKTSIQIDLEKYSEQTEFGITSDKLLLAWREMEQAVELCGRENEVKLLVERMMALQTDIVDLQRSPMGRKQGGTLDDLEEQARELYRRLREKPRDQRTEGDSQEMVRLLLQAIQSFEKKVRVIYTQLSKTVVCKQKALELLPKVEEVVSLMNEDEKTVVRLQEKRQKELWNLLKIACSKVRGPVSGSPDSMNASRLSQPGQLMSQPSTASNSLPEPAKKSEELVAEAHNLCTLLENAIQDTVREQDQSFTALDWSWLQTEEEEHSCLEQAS

Data set [16] deals with Mitogen-activated protein kinase kinase kinase kinase 3 (Homo sapiens) (UniProt Q8IVH8). Kind of data set: Binding affinity to wild-type human partial length MAP4K3 (M1 to D301 residues) expressed in bacterial expression system assessed as residual binding level at 1 uM by Kinomescan method relative to control.
Chain of Mitogen-activated protein kinase kinase kinase kinase 3 (Homo sapiens) (Q8IVH8 whole entry, the tested form may be a part): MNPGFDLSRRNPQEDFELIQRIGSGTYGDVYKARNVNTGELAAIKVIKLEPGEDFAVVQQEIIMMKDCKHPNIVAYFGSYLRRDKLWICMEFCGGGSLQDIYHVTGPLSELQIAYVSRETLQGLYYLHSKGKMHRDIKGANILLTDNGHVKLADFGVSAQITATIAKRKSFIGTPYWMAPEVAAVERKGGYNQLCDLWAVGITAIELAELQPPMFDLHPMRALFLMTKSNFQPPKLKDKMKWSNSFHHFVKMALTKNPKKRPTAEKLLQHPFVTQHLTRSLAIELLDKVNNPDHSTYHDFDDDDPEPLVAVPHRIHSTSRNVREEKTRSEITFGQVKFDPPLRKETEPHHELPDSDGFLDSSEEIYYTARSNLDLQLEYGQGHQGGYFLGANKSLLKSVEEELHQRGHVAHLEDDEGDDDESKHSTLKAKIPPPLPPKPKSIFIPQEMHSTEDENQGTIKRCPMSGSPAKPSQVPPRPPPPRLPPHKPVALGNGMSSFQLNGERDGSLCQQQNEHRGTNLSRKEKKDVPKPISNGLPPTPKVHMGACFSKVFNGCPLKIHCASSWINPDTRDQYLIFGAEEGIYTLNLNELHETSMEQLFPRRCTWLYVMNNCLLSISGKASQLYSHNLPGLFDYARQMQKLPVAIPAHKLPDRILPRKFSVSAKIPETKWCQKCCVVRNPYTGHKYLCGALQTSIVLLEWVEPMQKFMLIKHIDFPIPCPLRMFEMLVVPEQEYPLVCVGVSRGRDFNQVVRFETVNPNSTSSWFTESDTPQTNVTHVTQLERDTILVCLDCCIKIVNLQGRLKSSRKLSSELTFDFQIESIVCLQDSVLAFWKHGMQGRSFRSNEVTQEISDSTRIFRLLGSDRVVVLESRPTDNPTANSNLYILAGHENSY
Data set [17] has as its target MAP/microtubule affinity-regulating kinase 4 (Homo sapiens) (UniProt Q96L34). The experiment in a line: Binding affinity to wild-type human partial length MARK4 (K29 to G340 residues) expressed in bacterial expression system assessed as residual binding level at 1 uM by Kinomescan method relative to control.
Data set [18] concerns the target MAP kinase-interacting serine/threonine-protein kinase 2 (Homo sapiens) (UniProt Q9HBH9). Kind of data set: Binding affinity to wild-type human partial length MKNK2 (G63 to S388 residues) expressed in mammalian expression system assessed as residual binding level at 1 uM by Kinomescan method relative to control.
For data set [19], the target named is Mitogen-activated protein kinase kinase kinase 9 (Homo sapiens) (UniProt P80192). Kind of data set: Binding affinity to wild-type human partial length MLK1 (V88 to W426 residues) expressed in bacterial expression system assessed as residual binding level at 1 uM by Kinomescan method relative to control.
The target in data set [20] is Cyclin-dependent kinase 18 (Homo sapiens) (UniProt Q07002). Kind of data set: Binding affinity to wild-type human full length PCTK3 (M3 to F474 residues) expressed in bacterial expression system assessed as residual binding level at 1 uM by Kinomescan method relative to control. The procedure, abridged:
as §1

Data set [21] has as its target Cyclin-dependent kinase 15 (Homo sapiens) (UniProt Q96Q40). The experiment in a line: Binding affinity to wild-type human full length PFTAIRE2 (M1 to W384 residues) expressed in bacterial expression system assessed as residual binding level at 1 uM by Kinomescan method relative to control. The procedure, abridged: as §1
Data set [22] concerns the target cAMP-dependent protein kinase catalytic subunit beta (Homo sapiens) (UniProt P22694). The experiment in a line: Binding affinity to wild-type human full length PKAC-beta (M1 to F351 residues) expressed in bacterial expression system assessed as residual binding level at 1 uM by Kinomescan method relative to control. The procedure, abridged:
as §1

In data set [23] the target is SRSF protein kinase 2 (Homo sapiens) (UniProt P78362). Kind of data set: Binding affinity to wild-type human full length SRPK2 (M1 to S686 residues) expressed in bacterial expression system assessed as residual binding level at 1 uM by Kinomescan method relative to control. The procedure, abridged:
as §1

The target in data set [24] is Dual specificity testis-specific protein kinase 1 (Homo sapiens) (UniProt Q15569). The experiment in a line: Binding affinity to wild-type human full length TESK1 (R37 to S626 residues) expressed in bacterial expression system assessed as residual binding level at 1 uM by Kinomescan method relative to control.

Chain of Cyclin-dependent kinase 15 (Homo sapiens) (Q96Q40 whole entry, the tested form may be a part): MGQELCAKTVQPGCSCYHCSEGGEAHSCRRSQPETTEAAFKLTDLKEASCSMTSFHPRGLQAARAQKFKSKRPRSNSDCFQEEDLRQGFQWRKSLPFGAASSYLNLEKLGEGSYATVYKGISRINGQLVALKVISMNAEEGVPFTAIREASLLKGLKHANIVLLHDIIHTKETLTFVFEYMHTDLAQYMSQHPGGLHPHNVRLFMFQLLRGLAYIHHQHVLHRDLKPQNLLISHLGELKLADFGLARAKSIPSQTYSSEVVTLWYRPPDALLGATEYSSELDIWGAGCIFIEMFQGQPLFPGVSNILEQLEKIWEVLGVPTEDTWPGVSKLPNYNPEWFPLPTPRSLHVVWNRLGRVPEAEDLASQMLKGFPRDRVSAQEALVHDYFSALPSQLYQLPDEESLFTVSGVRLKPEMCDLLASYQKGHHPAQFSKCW
Chain of MAP kinase-interacting serine/threonine-protein kinase 2 (Homo sapiens) (Q9HBH9 whole entry, looked up, the tested form may be a part): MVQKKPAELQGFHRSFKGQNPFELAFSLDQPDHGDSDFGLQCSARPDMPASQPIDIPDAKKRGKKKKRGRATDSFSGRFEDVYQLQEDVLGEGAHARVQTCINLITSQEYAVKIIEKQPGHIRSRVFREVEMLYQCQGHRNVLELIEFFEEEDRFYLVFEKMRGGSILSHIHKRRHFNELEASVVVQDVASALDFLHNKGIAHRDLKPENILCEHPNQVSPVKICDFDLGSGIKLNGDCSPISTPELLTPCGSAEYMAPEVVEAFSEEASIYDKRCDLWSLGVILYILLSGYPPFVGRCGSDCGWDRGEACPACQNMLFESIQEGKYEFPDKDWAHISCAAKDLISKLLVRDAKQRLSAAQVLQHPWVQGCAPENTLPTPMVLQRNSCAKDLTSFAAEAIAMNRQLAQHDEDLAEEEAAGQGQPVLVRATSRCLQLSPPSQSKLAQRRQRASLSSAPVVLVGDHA
Chain of Cyclin-dependent kinase 18 (Homo sapiens) (Q07002 whole entry, the tested form may be a part): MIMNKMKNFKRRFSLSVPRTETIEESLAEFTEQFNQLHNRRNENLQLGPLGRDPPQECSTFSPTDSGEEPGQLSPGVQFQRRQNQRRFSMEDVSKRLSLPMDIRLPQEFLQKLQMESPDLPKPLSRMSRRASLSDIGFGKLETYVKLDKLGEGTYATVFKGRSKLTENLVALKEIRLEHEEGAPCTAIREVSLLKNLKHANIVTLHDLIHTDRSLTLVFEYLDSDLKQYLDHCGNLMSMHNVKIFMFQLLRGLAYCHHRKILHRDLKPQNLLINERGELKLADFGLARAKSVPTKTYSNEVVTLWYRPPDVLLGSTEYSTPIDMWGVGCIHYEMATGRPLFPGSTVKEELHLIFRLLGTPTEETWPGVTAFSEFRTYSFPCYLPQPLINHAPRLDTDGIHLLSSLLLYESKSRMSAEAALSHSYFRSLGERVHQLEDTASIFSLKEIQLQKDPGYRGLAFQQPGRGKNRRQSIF

Turning to `C=CC(=O)Nc1cc(Nc2ncc(Cl)c(Nc3ccccc3S(=O)(=O)C(C)C)n2)c(OC)cc1N(C)CCN(C)C`, in data set [1], the remaining at 0.5 h, 1 µM stood at 17%. In addition, in [2], the Vd is 2.66 L/kg. Moreover, the Activity came out at 7.5% in data set [3]; 96% in [4]; 0% in [5]; 0% in data set [6]; 4.5% in data set [7]; 93% in data set [8]. Besides, the Activity was found to be 30% in [9]; 77% in data set [10]; 91% in [11]; 37% in data set [12]; 39% in data set [13]; 46% in data set [14]. Further, the Activity came to 96% in data set [15]; 3.3% in [16]; 6% in data set [17]; 26% in [18]; 39% in [19]; 77% in data set [20]. The Activity in data set [21] turned out to be 90%; in [22] it was 99%; in data set [23], 99%; in data set [24] it was 91%.

(Values after ChEMBL document CHEMBL4382192, “Discovery of a potent dual ALK and EGFR T790M inhibitor” (Eur J Med Chem, 2017).)
